Assay results taken from ChEMBL document CHEMBL3826882, “Discovery of 1-((2R,4aR,6R,7R,7aR)-2-Isopropoxy-2-oxidodihydro-4H,6H-spiro[furo[3,2-d][1,3,2]dioxaphosphinine-7,2'-oxetan]-6-yl)pyrimidine-2,4(1H,3H)-dione (JNJ-54257099), a 3'-5'-Cyclic Phosphate Ester Prodrug of 2'-Deoxy-2'-Spirooxetane Uridine Triphosphate Useful for HCV Inhibition” (J Med Chem, 2016).

Legend:
Hepatocyte [1] = assay: Drug metabolism in rat primary hepatocytes assessed as ((4R,5R,7R,8R)-5-(2,4-dioxo-3,4-dihydropyrimidin-1(2H)-yl)-8-hydroxy-1,6-dioxaspiro[3.4]octan-7-yl)methyl dihydrogen phosphate formation at 2 to 62.5 uM after 24 hrs using radiolabeled compound by LC-MS/MS analysis; assay type: ADME, cell-based
Summary of the method: (§1)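 Fresh primary hepatocyte cultures incubated with tritiated prodrug (5'-[3H]) at 2 and 62.5 µM for 4 and 24 h. Supernatants taken after protein precipitation and profiled by HPLC with radioactivity detection. Cell lysates profiled for metabolites by radio-LC. Cyclic monophosphate also measured by LC/MS/MS.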

[2] = Prodrug conversion in dog primary hepatocytes assessed as 2'-deoxy-2'-spirooxetane uridine triphosphate level per million cells at 62.5 uM after 24 hrs using radiolabelled compound by LC-MS/MS analysis; assay type: ADME, cell-based, Canis lupus familiaris, Hepatocyte
Summary of the method: (§2)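 Study A: fresh primary hepatocyte cultures from mouse, rat, dog and human incubated with tritiated prodrug at 2 or 62.5 µM for 4 or 24 h. Triphosphate in cell lysates reported as pmol/million hepatocytes. Duplicate or single measurements.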

Hepatocyte [3] = assay: Stability in human primary hepatocyte supernatant assessed as parent compound level at 2 uM after 4 to 24 hrs using radiolabeled compound by HPLC analysis; assay type: ADME, cell-based; details: hepatocytes
Hepatocyte [4] = assay: Stability in rat primary hepatocyte supernatant assessed as parent compound level at 2 uM after 4 to 24 hrs using radiolabeled compound by HPLC analysis; assay type: ADME, cell-based; details: hepatocytes
Hepatocyte [5] = assay: Prodrug conversion in human primary hepatocytes assessed as 2'-deoxy-2'-spirooxetane uridine triphosphate level per million cells at 2 uM after 24 hrs using radiolabelled compound by LC-MS/MS analysis; assay type: ADME, cell-based; summary of the method: as §2
[6] = Stability in dog primary hepatocytes assessed as parent compound level at 2 to 62.5 uM after 4 hrs using radiolabeled compound by LC-MS/MS analysis; assay type: ADME, cell-based, Canis lupus familiaris, Hepatocyte; summary of the method: as §1
Hepatocyte [7] = assay: Prodrug conversion in mouse primary hepatocytes assessed as 2'-deoxy-2'-spirooxetane uridine triphosphate level per million cells at 2 uM after 24 hrs using radiolabelled compound by LC-MS/MS analysis; assay type: ADME, cell-based; summary of the method: as §2
Hepatocyte [8] = assay: Drug metabolism in human primary hepatocyte supernatant assessed as 1-((4R,5R,7R,8R)-8-hydroxy-7-(hydroxymethyl)-1,6-dioxaspiro[3.4]octan-5-yl)pyrimidine-2,4(1H,3H)-dione formation at 2 to 62.5 uM after 4 to 24 hrs using radiolabeled compound by HPLC analysis; assay type: ADME, cell-based; details: hepatocytes; summary of the method: as §1
Hepatocyte [9] = assay: Drug metabolism in mouse primary hepatocyte supernatant assessed as 1-((4R,5R,7R,8R)-8-hydroxy-7-(hydroxymethyl)-1,6-dioxaspiro[3.4]octan-5-yl)pyrimidine-2,4(1H,3H)-dione formation at 2 to 62.5 uM after 4 to 24 hrs using radiolabeled compound by HPLC analysis; assay type: ADME, cell-based; details: hepatocytes; summary of the method: as §1
Hepatocyte [10] = assay: Prodrug conversion in human cryopreserved hepatocytes assessed as 2'-deoxy-2'-spirooxetane uridine triphosphate level per million cells at 10 uM after 8 hrs by LC-MS/MS analysis; assay type: ADME, cell-based
Summary of the method: (§3)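 Plated cryopreserved hepatocytes (study B) incubated with 10 µM unlabeled prodrug for 2, 8 or 24 h. Triphosphate measured in cell lysates and expressed as pmol/million hepatocytes. Quantification limit 2 ng/10^6 cells.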

Liver [11] = assay: AUC (0 to last) in dog liver assessed as 2'-deoxy-2'-spirooxetane uridine triphosphate at 50 mg/kg, po; assay type: ADME, organism-based, Canis lupus familiaris; details: in vivo
Summary of the method: (§4)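 Oral dose 50 mg/kg, formulated in 20% HP-β-cyclodextrin. Prodrug and triphosphate were measured in plasma and liver (ng/mL or ng/g). Parameters derived were Cmax, tmax, AUC0-last, AUC0-inf and t1/2. Some prodrug data come from two independent studies.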

[12] = Cmax in mouse liver at 50 mg/kg, po; assay type: ADME, organism-based; design: dose 50 mg/kg, route oral
Hepatocyte [13] = assay: Prodrug conversion in mouse cryopreserved hepatocytes assessed as 2'-deoxy-2'-spirooxetane uridine triphosphate level per million cells at 10 uM after 2 hrs by LC-MS/MS analysis; assay type: ADME, cell-based; summary of the method: as §3
[14] = AUC (0 to infinity) in rat plasma at 50 mg/kg, po; assay type: ADME, organism-based; design: dose 50 mg/kg, time infinity, route oral; summary of the method: as §4
Liver [15] = assay: Tlast in mouse liver at 50 mg/kg, po; assay type: ADME, organism-based; details: in vivo
Summary of the method: (§5)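 Single oral dose of 50 mg/kg formulated in 20% HP-β-cyclodextrin. Prodrug and its triphosphate were measured in plasma and liver (ng/mL or ng/g) over time, and Cmax, tmax, AUC, tlast and t1/2 were derived. For some analytes, data from two independent studies are reported.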

[16] = Cmax in mouse plasma at 50 mg/kg, po; assay type: ADME, organism-based; design: dose 50 mg/kg, route oral
Liver [17] = assay: Tlast in rat liver assessed as 2'-deoxy-2'-spirooxetane uridine triphosphate at 50 mg/kg, po; assay type: ADME, organism-based; details: in vivo; summary of the method: as §5
Hepatitis C virus = assay: Antiviral activity against HCV genotype 1a infected in homozygous cDNA-uPA chimeric SCID mouse bearing humanized hepatocytes assessed as change in HCV RNA level in serum at 100 mg/kg, po bid administered through gavage for 7 days by RT-PCR method; assay type: functional, Hepacivirus hominis, subtype 1a, Hepatocyte
Summary of the method: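 Male chimeric SCID cDNA-uPA+/+ mice with human hepatocyte liver (≥70% replacement by blood human albumin) and serum HCV RNA >1.0×10^6 copies/mL the week before dosing. Oral gavage for 7 days in 20% HP-β-CD, 50-200 mg/kg QD or BID. Serum sampled pre-dose on days 1, 2, 3, 5 and 7. Real-time PCR; mean change in log10 copies/mL, day 7 vs day 1 pre-dose.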

[18] = Cmax in rat liver at 50 mg/kg, po; assay type: ADME, organism-based; design: dose 50 mg/kg, route oral
[19] = Cmax in dog plasma at 50 mg/kg, po; assay type: ADME, organism-based, Canis lupus familiaris; design: dose 50 mg/kg, route oral
Hepatocyte [20] = assay: Drug metabolism in human hepatocytes assessed as ((4R,5R,7R,8R)-5-(2,4-dioxo-3,4-dihydropyrimidin-1(2H)-yl)-8-hydroxy-1,6-dioxaspiro[3.4]octan-7-yl)methyl dihydrogen phosphate formation in presence of pan-CYP inhibitor 1-ABT by LC-MS/MS analysis; assay type: ADME, cell-based
Hepatocyte [21] = assay: Prodrug conversion in mouse cryopreserved hepatocytes assessed as 2'-deoxy-2'-spirooxetane uridine triphosphate level per million cells at 10 uM after 24 hrs by LC-MS/MS analysis; assay type: ADME, cell-based; summary of the method: as §3
[22] = AUC (0 to last) in dog plasma at 50 mg/kg, po; assay type: ADME, organism-based, Canis lupus familiaris; design: dose 50 mg/kg, route oral, time 0 - last; summary of the method: as §4
Hepatocyte [23] = assay: Drug level in human hepatocytes treated with JNJ-54257099 in presence of CYP2C8 and CYP2C9 inhibitor montelukast by LC-MS/MS analysis; assay type: ADME, cell-based
Plasma = assay: Tlast in dog plasma at 50 mg/kg, po; assay type: ADME, organism-based, Canis lupus familiaris; details: in vivo; summary of the method: as §5
Liver [24] = assay: AUC (0 to last) in rat liver assessed as 2'-deoxy-2'-spirooxetane uridine triphosphate at 50 mg/kg, po; assay type: ADME, organism-based; details: in vivo; summary of the method: as §4
Liver [25] = assay: AUC (0 to last) in rat liver at 50 mg/kg, po; assay type: ADME, organism-based; details: in vivo; summary of the method: as §4
Liver [26] = assay: AUC (0 to last) in mouse liver at 50 mg/kg, po; assay type: ADME, organism-based; details: in vivo; summary of the method: as §4
[27] = Ratio of AUC (0 to last) in rat liver to AUC (0 to last) in rat plasma; assay type: ADME
Summary of the method: (§6)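 Single oral dose of 50 mg/kg in 20% HP-β-cyclodextrin. Prodrug and triphosphate measured in plasma and liver over time (tlast 6–30 h). Half-life, Cmax, tmax and AUC0-last derived; liver/plasma ratio taken from AUC0-last. Prodrug data pooled from two independent studies.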

Liver [28] = assay: Tlast in rat liver at 50 mg/kg, po; assay type: ADME, organism-based; details: in vivo; summary of the method: as §5
[29] = Tmax in rat liver at 50 mg/kg, po; assay type: ADME, organism-based; summary of the method: as §5
[30] = Ratio of AUC (0 to last) in dog liver to AUC (0 to last) in dog plasma; assay type: ADME, Canis lupus familiaris; summary of the method: as §6

## [3H]C1O[P@](=O)(OC(C)C)O[C@@H]2[C@@H]1O[C@@H](n1ccc(=O)[nH]c1=O)[C@@]21CCO1 (some centres not stated)
Hepatocyte [1]
  Drug metabolism: metabolite_detected
[2]
  Drug metabolism: 0.11 pmol
Hepatocyte [3]
  Stability: Stable
Hepatocyte [4]
  Stability: Stable
Hepatocyte [5]
  Drug metabolism: 0.025 pmol
[6]
  Stability: Stable
Hepatocyte [7]
  Drug metabolism: 0.049 pmol
Hepatocyte [8]
  Drug metabolism: metabolite_detected
Hepatocyte [9]
  Drug metabolism: metabolite_detected

## CC(C)O[P@@]1(=O)OC[C@H]2O[C@@H](n3ccc(=O)[nH]c3=O)[C@@]3(CCO3)[C@@H]2O1
Hepatocyte [10]
  Drug metabolism: 0.172 pmol
Liver [11]
  AUClast: 223803 ng·h/g
[12]
  Cmax: 701 ng/g
Hepatocyte [13]
  Drug metabolism: 0.538 pmol
[14]
  AUC(0-inf): 7440 ng·h/mL
Liver [15]
  Tlast: 6 h
[16]
  Cmax: 851 ng/mL
Liver [17]
  Tlast: 30 h
Hepatitis C virus
  Activity: -1.17
[18]
  Cmax: 944 ng/g
[19]
  Cmax: 4650 ng/mL
Hepatocyte [20]
  Drug metabolism: metabolite_notdetected
Hepatocyte [21]
  Drug metabolism: 0.519 pmol
[22]
  AUC(0-t): 25600 ng·h/mL
Hepatocyte [23]
  Drug uptake: Active
Plasma
  Tlast: 24 h
Liver [24]
  AUClast: 719469 ng·h/g
Liver [25]
  AUClast: 2489 ng·h/g
Liver [26]
  AUClast: 1456 ng·h/g
[27]
  Kp: 0.34
Liver [28]
  Tlast: 6 h
[29]
  Tmax: 1 h
[30]
  Kp: 1.4
